Measurements: ChEMBL document CHEMBL1165886, “Synthesis, anticonvulsant and toxicity screening of newer pyrimidine semicarbazone derivatives” (Eur J Med Chem, 2010)
Active and inactive are the calls of the source. The calls are words filed in the database; no cut-off is given here.

Legend:
Mus musculus [1] = test: Anticonvulsant activity in ip dosed Albino mouse assessed as protection against maximal electric shock-induced seizure after 0.5 hrs; assay type: functional
In short: (§1)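 Mice given test compound i.p. in polyethylene glycol at 30, 100 and 300 mg/kg; corneal electrodes delivered 50 mA, 60 Hz for 0.25 s at 0.5 h and 4.0 h after dosing. Protection scored as abolition of hind limb tonic extension.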

Mus musculus [2] = test: Anticonvulsant activity in ip dosed Albino mouse assessed as protection against maximal electric shock-induced seizure after 4 hrs; assay type: functional; in short: as §1
Mus musculus [3] = test: Anticonvulsant activity in ip dosed Albino mouse assessed as protection against scPTZ-induced seizure after 0.5 hrs; assay type: functional
In short: (§2)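 Test compound given i.p. in polyethylene glycol at 30, 100 and 300 mg/kg. Pentylenetetrazole 75 mg/kg, as a 0.5% solution, injected subcutaneously in the posterior midline. Animals examined 0.5 h and 4 h after dosing. Value is the minimum dose active in half or more of the mice; dash means no activity at maximum dose.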

Mus musculus [4] = test: Anticonvulsant activity in ip dosed Albino mouse assessed as protection against scPTZ-induced seizure after 4 hrs; assay type: functional; in short: as §2
[5] = Neurotoxicity in ip dosed Albino mouse assessed as minimal motor impairment after 0.5 hrs by rotarod test; assay type: toxicity, organism-based; conditions: in vivo
In short: (§3)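 Mice pretrained on an accelerating rotorod, 3.2 cm diameter, rotating at 10 rpm. Test compound given i.p. in polyethylene glycol at 30, 100 and 300 mg/kg; examined at 0.5 h and 4 h. Neurotoxicity = inability to hold equilibrium on the rod for at least 1 min in each trial. Minimum dose affecting half or more of mice reported.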

[6] = Neurotoxicity in ip dosed Albino mouse assessed as minimal motor impairment after 4 hrs by rotarod test; assay type: toxicity, organism-based; conditions: in vivo; in short: as §3
Mus musculus [7] = test: Anticonvulsant activity in Albino mouse assessed as protection against maximal electric shock-induced seizure at 300 mg/kg, ip after 4 hrs; assay type: functional, organism-based; set-up: dose 300 mg/kg; in short: as §1
Mus musculus [8] = test: Anticonvulsant activity in Albino mouse assessed as protection against scPTZ-induced seizure at 300 mg/kg, ip after 0.5 hrs; assay type: functional, organism-based; set-up: dose 300 mg/kg; in short: as §2
Mus musculus [9] = test: Anticonvulsant activity in Albino mouse assessed as protection against scPTZ-induced seizure at 300 mg/kg, ip after 4 hrs; assay type: functional, organism-based; set-up: dose 300 mg/kg; in short: as §2
Mus musculus [10] = test: Neurotoxicity in Albino mouse assessed as minimal motor impairment at 300 mg/kg, ip after 4 hrs by rotarod test; assay type: toxicity, organism-based; set-up: dose 300 mg/kg, route intraperitoneal; conditions: in vivo; in short: as §3
Mus musculus [11] = test: Anticonvulsant activity in Albino mouse assessed as protection against maximal electric shock-induced seizure at 300 mg/kg, ip after 0.5 hrs; assay type: functional, organism-based; set-up: dose 300 mg/kg; in short: as §1
Mus musculus [12] = species on record: Mus musculus; test: Hepatotoxicity in Albino mouse assessed as albumin level measured per 100 mL (RVb =1.45 +/- 0.06 g); assay type: toxicity, organism-based; conditions: in vivo
Mus musculus [13] = species on record: Mus musculus; test: Hepatotoxicity in Albino mouse assessed as globulin level measured per 100 mL (RVb = 0.24 +/- 0.03 g); assay type: toxicity, organism-based; conditions: in vivo
Mus musculus [14] = species on record: Mus musculus; test: Hepatotoxicity in Albino mouse assessed as total protein level measured per 100 mL (RVb = 1.69 +/- 0.05 g); assay type: toxicity, organism-based; conditions: in vivo
Mus musculus [15] = test: Neurotoxicity in Albino mouse assessed as minimal motor impairment at 300 mg/kg, ip after 0.5 hrs by rotarod test; assay type: toxicity, organism-based; set-up: dose 300 mg/kg, route intraperitoneal; conditions: in vivo; in short: as §3
Mus musculus [16] = species on record: Mus musculus; test: Hepatotoxicity in Albino mouse assessed as change in alkaline phosphatase level; assay type: toxicity, organism-based; conditions: in vivo
In short: (§4)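 Serum alkaline phosphatase, SGOT and SGPT levels measured in treated mice versus control; transaminases estimated by the Reitman–Frankel method. Results given as mean ± SEM.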

Mus musculus [17] = species on record: Mus musculus; test: Hepatotoxicity in Albino mouse assessed as change in SGOT level; assay type: toxicity, organism-based; conditions: in vivo; in short: as §4
Mus musculus [18] = species on record: Mus musculus; test: Hepatotoxicity in Albino mouse assessed as change in SGPT level; assay type: toxicity, organism-based; conditions: in vivo; in short: as §4

| Structure (SMILES) | ED50 (Mus musculus [1]) | ED50 (Mus musculus [2]) | ED50 (Mus musculus [3]) | ED50 (Mus musculus [4]) | TD50 at 0.5 h [5] | TD50 at 4 h [6] | Activity (Mus musculus [8]) | Activity (Mus musculus [9]) | Activity (Mus musculus [11]) | further results |
| --- | --- | --- | --- | --- | --- | --- | --- | --- | --- | --- |
| C/C(=N/NC(=O)Nc1nc(-c2ccc(C)cc2)cc(-c2ccc(Cl)cc2)n1)c1ccc([N+](=O)[O-])cc1 | 100 mg/kg | 300 mg/kg | 300 mg/kg | 300 mg/kg | 100 mg/kg | 100 mg/kg |  |  |  |  |
| COc1ccc(-c2cc(-c3ccc(F)cc3)nc(NC(=O)N/N=C\c3ccccc3[N+](=O)[O-])n2)c(OC)c1 | 300 mg/kg |  |  | 300 mg/kg |  |  | inactive |  |  | Activity (Mus musculus [7]): inactive |
| COc1ccc(-c2cc(-c3ccc(F)cc3)nc(NC(=O)N/N=C\c3cccc(Cl)c3)n2)cc1OC | 300 mg/kg | 300 mg/kg |  |  |  |  | inactive | inactive |  |  |
| COc1ccc(/C(C)=N\NC(=O)Nc2nc(-c3ccc(F)cc3)cc(-c3ccc([N+](=O)[O-])cc3)n2)cc1 | 100 mg/kg |  | 100 mg/kg | 300 mg/kg | 300 mg/kg |  |  |  |  | Activity (Mus musculus [7]): inactive; Activity (Mus musculus [10]): Non-toxic |
| CCC1(c2ccccc2)C(=O)NC(=O)NC1=O [PHENOBARBITAL] | 100 mg/kg | 30 mg/kg |  |  | 100 mg/kg | 300 mg/kg | inactive | inactive |  |  |
| COc1ccc(-c2cc(-c3ccc(F)cc3)nc(NC(=O)N/N=C(/C)c3ccc(C)cc3)n2)cc1 |  | 100 mg/kg | 300 mg/kg |  | 100 mg/kg |  |  |  | inactive | Activity (Mus musculus [10]): Non-toxic |
| COc1ccc(-c2cc(-c3ccc(Cl)cc3)nc(NC(=O)N/N=C\c3cccc(Cl)c3)n2)cc1OC | 100 mg/kg | 300 mg/kg |  | 300 mg/kg | 300 mg/kg | 300 mg/kg | inactive |  |  |  |
| COc1ccc(-c2cc(-c3ccc(Cl)cc3)nc(NC(=O)N/N=C\c3ccccc3[N+](=O)[O-])n2)c(OC)c1 |  | 300 mg/kg |  |  |  |  | inactive | inactive | inactive |  |
| COc1ccc(-c2cc(-c3ccc(Cl)cc3)nc(NC(=O)N/N=C(/C)c3ccccc3Cl)n2)cc1 |  |  |  | 300 mg/kg |  |  | inactive |  | inactive | Activity (Mus musculus [7]): inactive |
| C/C(=N/NC(=O)Nc1nc(-c2ccc(C)cc2)cc(-c2ccc(F)cc2)n1)c1ccc(Cl)cc1 | 30 mg/kg | 100 mg/kg | 100 mg/kg | 300 mg/kg |  | 300 mg/kg |  |  |  | Activity (Mus musculus [12]): 1.62 g; Activity (Mus musculus [13]): 0.31 g; Activity (Mus musculus [14]): 1.93 g; Activity (Mus musculus [15]): Non-toxic; Activity (Mus musculus [16]): Non-toxic; Activity (Mus musculus [17]): Non-toxic; Activity (Mus musculus [18]): Non-toxic |
| COc1ccc(-c2cc(-c3ccc(F)cc3)nc(NC(=O)N/N=C\c3ccc([N+](=O)[O-])cc3)n2)cc1OC | 100 mg/kg | 300 mg/kg | 300 mg/kg |  |  | 300 mg/kg |  | inactive |  | Activity (Mus musculus [15]): Non-toxic |
| C/C(=N/NC(=O)Nc1nc(-c2ccc(F)cc2)cc(-c2ccc([N+](=O)[O-])cc2)n1)c1ccc(C)cc1 | 100 mg/kg | 300 mg/kg | 300 mg/kg | 300 mg/kg |  | 300 mg/kg |  |  |  | Activity (Mus musculus [15]): Non-toxic |
| C/C(=N/NC(=O)Nc1nc(-c2ccc(C)cc2)cc(-c2ccc(F)cc2)n1)c1ccc([N+](=O)[O-])cc1 | 100 mg/kg | 300 mg/kg |  | 300 mg/kg | 100 mg/kg | 100 mg/kg | inactive |  |  |  |
| CCC1(C)CC(=O)NC1=O (stereo unspecified) [ETHOSUXIMIDE] |  |  | 100 mg/kg | 300 mg/kg |  |  |  |  | inactive | Activity (Mus musculus [7]): inactive; Activity (Mus musculus [15]): Non-toxic; Activity (Mus musculus [10]): Non-toxic |
| COc1ccc(-c2cc(-c3ccc(Cl)cc3)nc(NC(=O)N/N=C(/C)c3ccc(C)cc3)n2)cc1 | 300 mg/kg |  |  |  |  |  | inactive | inactive |  | Activity (Mus musculus [7]): inactive |
| O=C1NC(=O)C(c2ccccc2)(c2ccccc2)N1 [PHENYTOIN] | 30 mg/kg | 30 mg/kg |  |  | 100 mg/kg | 100 mg/kg | inactive | inactive |  |  |
| COc1ccc(-c2cc(-c3ccc(F)cc3)nc(NC(=O)N/N=C\c3ccccc3Cl)n2)c(OC)c1 |  | 300 mg/kg |  |  |  |  | inactive | inactive | inactive |  |
| COc1ccc(-c2cc(-c3ccc(Cl)cc3)nc(NC(=O)N/N=C\c3ccccc3Cl)n2)c(OC)c1 |  | 300 mg/kg |  |  |  |  | inactive | inactive | inactive |  |
| C/C(=N/NC(=O)Nc1nc(-c2ccc(Cl)cc2)cc(-c2ccc([N+](=O)[O-])cc2)n1)c1ccc(C)cc1 | 300 mg/kg | 300 mg/kg |  | 300 mg/kg |  |  | inactive |  |  |  |
| COc1ccc(/C(C)=N\NC(=O)Nc2nc(-c3ccc(Cl)cc3)cc(-c3ccc([N+](=O)[O-])cc3)n2)cc1 |  | 300 mg/kg |  |  |  |  | inactive | inactive | inactive |  |
| C/C(=N/NC(=O)Nc1nc(-c2ccc(C)cc2)cc(-c2ccc(Cl)cc2)n1)c1ccc(Cl)cc1 | 30 mg/kg | 300 mg/kg | 300 mg/kg | 300 mg/kg |  |  |  |  |  | Activity (Mus musculus [12]): 1.52 g; Activity (Mus musculus [13]): 0.19 g; Activity (Mus musculus [14]): 1.71 g; Activity (Mus musculus [15]): Non-toxic; Activity (Mus musculus [10]): Non-toxic; Activity (Mus musculus [16]): Non-toxic; Activity (Mus musculus [17]): Non-toxic; Activity (Mus musculus [18]): Non-toxic |
| COc1ccc(-c2cc(-c3ccc(Cl)cc3)nc(NC(=O)N/N=C\c3ccc([N+](=O)[O-])cc3)n2)cc1OC | 30 mg/kg | 100 mg/kg | 100 mg/kg | 100 mg/kg |  |  |  |  |  | Activity (Mus musculus [12]): 1.74 g; Activity (Mus musculus [13]): 0.26 g; Activity (Mus musculus [14]): 2 g; Activity (Mus musculus [15]): Non-toxic; Activity (Mus musculus [10]): Non-toxic; Activity (Mus musculus [16]): Non-toxic; Activity (Mus musculus [17]): Non-toxic; Activity (Mus musculus [18]): Non-toxic |
